In ChEMBL document CHEMBL1156575, “Toward an optimal blood-brain barrier shuttle by synthesis and evaluation of peptide libraries” (J Med Chem, 2008):
Where a SMILES comes first, the peptide text is derived from it. [ ]: non-standard residue; d: D form. Tpi = O=C(O)[C@@H]1Cc2c([nH]c3ccccc23)CN1; NMeW = CN[C@@H](Cc1c[nH]c2ccccc12)C(=O)O; 2Nal = N[C@@H](Cc1ccc2ccccc2c1)C(=O)O; Dopa = N[C@@H](Cc1ccc(O)c(O)c1)C(=O)O; NMehPhe = CN[C@@H](CCc1ccccc1)C(=O)O; NMeF = CN[C@@H](Cc1ccccc1)C(=O)O; NMePhg = CN[C@H](C(=O)O)c1ccccc1; 3Pal = N[C@@H](Cc1cccnc1)C(=O)O; Tic = O=C(O)[C@@H]1Cc2ccccc2CN1; Phg = N[C@H](C(=O)O)c1ccccc1

What was measured:
[1] = Membrane permeability assessed as passive transport after 4 hrs by PAMPA
[2] = Membrane permeability by PAMPA
HeLa = assay: Cytotoxicity against human HeLa cells at 25 to 100 uM after 24 hrs by MTT assay; assay type: functional, cell-based
Method in brief: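 HeLa cells seeded at 7000 cells/well and grown 24 h, then given peptide in medium (solutions centrifuged first, as not fully soluble) at 25, 50 and 100 µM for 24 h at 37 °C. MTT added at 22 h (0.5 mg/mL final) for 2 h. Formazan dissolved in 2-propanol, A570 read after 45 min. Viability is % of untreated cells; mean ± SD.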

[3] = Stability in human serum after 12 hrs
[4] = Membrane permeability by PAMPA in presence of 20% 1-propanol; assay type: ADME; conditions: read-out: permeability
Method in brief: (§1)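 PAMPA-BBB model, 200 µM compound in pION buffer pH 7.4 with 20% 1-propanol in the donor well. Filter coated with phospholipid mix (20 mg/mL in dodecane); acceptor holds buffer plus 1-propanol. Incubated 4 h at room temperature, saturated humidity, orbital shaking 100 rpm. Donor and acceptor quantified by RP-HPLC. % transport at 4 h and Pe (eq 1) calculated; mean ± SD.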

[5] = Membrane permeability assessed as passive transport after 4 hrs by PAMPA in presence of 20% 1-propanol; assay type: ADME; method in brief: as §1

Compound | permeability [1] | Papp ([2]; permeability) | other results
CC(=O)N[C@@H](Cc1c[nH]c2ccccc12)C(=O)N(C)[C@@H](Cc1ccccc1)C(=O)N(C)[C@@H](Cc1ccccc1)C(=O)N(C)[C@@H](Cc1ccccc1)C(N)=O (Ac-W[NMeF][NMeF][NMeF]-NH2) | 3.9% | 1.8 ×10⁻⁶ cm/s | 
CC(=O)N[C@@H](Cc1ccc2ccccc2c1)C(=O)N(C)[C@@H](Cc1ccccc1)C(=O)N(C)[C@@H](Cc1ccccc1)C(=O)N(C)[C@@H](Cc1ccccc1)C(N)=O (Ac-[2Nal][NMeF][NMeF][NMeF]-NH2) |  |  | Activity (HeLa): Not toxic
CC(=O)N[C@@H](Cc1cccnc1)C(=O)N(C)[C@@H](Cc1ccccc1)C(=O)N(C)[C@@H](Cc1ccccc1)C(=O)N(C)[C@@H](Cc1ccccc1)C(N)=O (Ac-[3Pal][NMeF][NMeF][NMeF]-NH2) | 2.5% | 1.2 ×10⁻⁶ cm/s | 
CC(=O)N(C)[C@H](C(=O)N(C)[C@@H](Cc1ccccc1)C(=O)N(C)[C@@H](Cc1ccccc1)C(=O)N(C)[C@@H](Cc1ccccc1)C(N)=O)c1ccccc1 (Ac-[NMePhg][NMeF][NMeF][NMeF]-NH2) | 1.5% | 0.7 ×10⁻⁶ cm/s | 
CC(=O)N(C)[C@@H](Cc1c[nH]c2ccccc12)C(=O)N(C)[C@@H](Cc1ccccc1)C(=O)N(C)[C@@H](Cc1ccccc1)C(=O)N(C)[C@@H](Cc1ccccc1)C(N)=O (Ac-[NMeW][NMeF][NMeF][NMeF]-NH2) | 2.9% | 1.4 ×10⁻⁶ cm/s | 
CC(=O)N1Cc2ccccc2C[C@H]1C(=O)N(C)[C@@H](Cc1ccccc1)C(=O)N(C)[C@@H](Cc1ccccc1)C(=O)N(C)[C@@H](Cc1ccccc1)C(N)=O (Ac-[Tic][NMeF][NMeF][NMeF]-NH2) | 4.3% | 2 ×10⁻⁶ cm/s | 
CN(C(=O)[C@H](Cc1ccc2ccccc2c1)NC(=O)[C@@H](N)Cc1ccc(O)c(O)c1)[C@@H](Cc1ccccc1)C(=O)N(C)[C@@H](Cc1ccccc1)C(=O)N(C)[C@@H](Cc1ccccc1)C(N)=O (H-[Dopa][2Nal][NMeF][NMeF][NMeF]-NH2) | 0.7% |  | Papp [2]: 0.3 ×10⁻⁶ cm/s
CN(C(=O)[C@@H](N)Cc1ccc(O)c(O)c1)[C@@H](Cc1ccccc1)C(=O)N(C)[C@@H](Cc1ccccc1)C(=O)N(C)[C@@H](Cc1ccccc1)C(=O)N(C)[C@@H](Cc1ccccc1)C(N)=O (H-[Dopa][NMeF][NMeF][NMeF][NMeF]-NH2) | 2.4% |  | Papp [2]: 1.1 ×10⁻⁶ cm/s
CN(C(=O)[C@@H]1Cc2c([nH]c3ccccc23)CN1)[C@@H](Cc1ccccc1)C(=O)N(C)[C@@H](Cc1ccccc1)C(=O)N(C)[C@@H](Cc1ccccc1)C(N)=O (H-[Tpi][NMeF][NMeF][NMeF]-NH2) | 1.3% | 0.6 ×10⁻⁶ cm/s | 
CC(=O)N(C)[C@@H](Cc1ccccc1)C(=O)N(C)[C@@H](Cc1ccccc1)C(=O)N(C)[C@@H](Cc1ccccc1)C(=O)N(C)[C@@H](Cc1ccccc1)C(N)=O (stereo in doubt; form 2) |  |  | remaining at 12 h [3]: 91%; Activity (HeLa): Not toxic
Cn1c(=O)c2c(ncn2C)n(C)c1=O [CAFFEINE] | 3.6% | 1.8 ×10⁻⁶ cm/s | Papp [4]: 1.8 ×10⁻⁶ cm/s; permeability [5]: 3.6%
N[C@@H](Cc1ccc(O)c(O)c1)C(=O)O [LEVODOPA] | 0% |  | permeability [5]: 0%
CC(C)NCC(O)COc1cccc2ccccc12 (centres undefined) [PROPRANOLOL] | 13.5% | 6.9 ×10⁻⁶ cm/s | Papp [4]: 8.4 ×10⁻⁶ cm/s; permeability [5]: 14.9%

Further lines, with some results ahead:

permeability [1] | Papp ([2]; permeability) | Compound | other results
1.9% | 0.9 ×10⁻⁶ cm/s | CC(=O)N(C)[C@@H](Cc1ccccc1)C(=O)N(C)[C@@H](Cc1ccccc1)C(=O)N(C)[C@@H](Cc1ccccc1)C(=O)N(C)[C@@H](Cc1ccccc1)C(=O)O (Ac-[NMeF][NMeF][NMeF][NMeF]-OH) | 
3.7% | 1.8 ×10⁻⁶ cm/s | CC(=O)N(C)[C@@H](CCc1ccccc1)C(=O)N(C)[C@@H](Cc1ccccc1)C(=O)N(C)[C@@H](Cc1ccccc1)C(=O)N(C)[C@@H](Cc1ccccc1)C(N)=O (Ac-[NMehPhe][NMeF][NMeF][NMeF]-NH2) | 
0% |  | CC(=O)N[C@H](C(=O)N(C)[C@@H](Cc1ccccc1)C(=O)N(C)[C@@H](Cc1ccccc1)C(=O)N(C)[C@@H](Cc1ccccc1)C(N)=O)c1ccccc1 (Ac-[Phg][NMeF][NMeF][NMeF]-NH2) | 
3.2% | 1.5 ×10⁻⁶ cm/s | CC(=O)N1Cc2[nH]c3ccccc3c2C[C@H]1C(=O)N(C)[C@@H](Cc1ccccc1)C(=O)N(C)[C@@H](Cc1ccccc1)C(=O)N(C)[C@@H](Cc1ccccc1)C(N)=O (Ac-[Tpi][NMeF][NMeF][NMeF]-NH2) | 
4.6% | 2.2 ×10⁻⁶ cm/s | CN(C(=O)[C@@H]1Cc2ccccc2CN1)[C@@H](Cc1ccccc1)C(=O)N(C)[C@@H](Cc1ccccc1)C(=O)N(C)[C@@H](Cc1ccccc1)C(N)=O (H-[Tic][NMeF][NMeF][NMeF]-NH2) | 
16.8% | 8 ×10⁻⁶ cm/s | NC(=O)N1c2ccccc2C=Cc2ccccc21 [CARBAMAZEPINE] | Papp [4]: 12.8 ×10⁻⁶ cm/s; permeability [5]: 20.6%
0% |  | NCCc1ccc(O)c(O)c1 [DOPAMINE] | permeability [5]: 0%
